Measured values from different studies.
Lines come from different studies, so protocols differ.
Target: MAP kinase-interacting serine/threonine-protein kinase 2 (MKNK2, Homo sapiens, UniProt Q9HBH9)

| SMILES | effect on | action | method | tested at | endpoint | result |
| --- | --- | --- | --- | --- | --- | --- |
| Cc1cnc(NC2CCOCC2)nc1-n1cnc(C(=O)NC(CN)c2cc(F)cc(Cl)c2)c1 (centres unmarked) | enzyme activity | inhibitor | radiometric | 1 µM | remaining activity | 25% |
| Nc1nc(Nc2ccc(S(N)(=O)=O)cc2)nn1C(=O)c1c(F)cccc1F | cell-free assay | – | – | 0.5 µM | remaining signal | 95.9% |
| Cc1sc(C(=O)NC2COC2)cc1-n1cc(NC(=O)Nc2c(F)cccc2Cl)cn1 | enzyme activity | inhibitor | – | 10 µM | remaining activity | 83.4% |
| Cc1c[nH]c2nccc(Oc3c(F)cc(Nc4cc(Cl)nc(N)n4)cc3F)c12 | cell-free assay | – | competition with immobilised ligand | 0.1 µM | remaining binding | 90% |
| Nc1nc(NC2CCCCC2)sc1C(=O)c1ccccc1 | enzyme activity | inhibitor | – | 10 µM | remaining activity | 94% |
| CSc1cccnc1N1CCN(Cc2nc3ccccc3[nH]2)CC1 | cell-free assay | – | competition with immobilised ligand | 1 µM | remaining binding | 75% |
| CCN(CC)CCNC(=O)c1c(C)[nH]c(/C=C2\C(=O)Nc3ccc(F)cc32)c1C | enzyme activity | inhibitor | – | 10 µM | inhibition | 6% |
| CO[C@@H](C)c1c(Nc2ccc([C@@H](N(C)C(=O)C3CCS(=O)(=O)CC3)C(F)(F)F)cc2)cnc2cc(Cl)nn12 | cell-free assay | – | competition with immobilised ligand | 1 µM | remaining binding | 85% |
| COc1cc(Nc2cnc(C#N)c(O[C@H](C)CN(C)C)n2)ncc1-c1cnn(C)c1 | enzyme activity | inhibitor | radiometric | 1 µM | remaining activity | 98% |
| CC1=C(C#N)[C@@H](c2ccc3[nH]nc(C)c3c2)C(C#N)=C(c2ccc(Cl)cc2)N1 | cell-free assay | – | competition with immobilised ligand | 1 µM | remaining binding | 90.6% |
| COc1cc(Cl)c(C(=O)N[C@@H](CN[C@H]2CC[C@@H](N)CC2)Cc2ccc(C#N)cc2)cc1-c1ccc(CN[C@H](C)c2ccc(C)cc2)o1 | enzyme activity | inhibitor | – | 1 µM | remaining activity | 102% |
| FC(F)c1nc2ccccc2n1-c1nc(N2CCOCC2)nc(N2CCOCC2)n1 | enzyme activity | inhibitor | – | 10 µM | remaining activity | 101% |
| CC(C)(O)c1cncc(-c2nc3ccc(F)cc3n2C2CC2)c1 | cell-free assay | – | competition with immobilised ligand | 1 µM | remaining binding | 100% |
| CN1CC(Oc2cnc(C#N)cc2-c2ccn3nc(NC(=O)C4CC4)cc3c2)C1 | enzyme activity | inhibitor | – | 1 µM | inhibition | 5% |
| N#CCCc1ccc2c(c1)-c1[nH]c3ccc([N+](=O)[O-])cc3c1CC(=O)N2 | cell-free assay | – | – | 0.5 µM | remaining signal | 87.7% |
| CC(=O)C1=C(O)C=C2Oc3c(C(N)=O)c(O)cc(O)c3[C@]2(C)C1=O | enzyme activity | inhibitor | radiometric | 10 µM | activity vs control | 0% |

| SMILES | effect on | action | method | tested at | endpoint | result |
| --- | --- | --- | --- | --- | --- | --- |
| COc1ccc(COc2ccc(Cc3cnc(N)nc3N)cc2OC)cc1 | cell-free assay | – | – | 0.5 µM | remaining signal | 90.6% |
| CS(=O)(=O)Nc1cccc(-c2csc(NC(=O)CSc3nc4nccnc4c(=O)n3CCc3ccccc3)n2)c1 | enzyme activity | inhibitor | – | 10 µM | inhibition | -10% |
| Nc1ncnc2occ(-c3ccc(NC(=O)Nc4cc(C(F)(F)F)ccc4F)cc3)c12 | cell-free assay | inhibitor | – | 20 µM | remaining signal | 0% |
| COc1cc2c(Nc3ccc(Br)cc3F)ncnc2cc1OCC1CCN(C)CC1 | cell-free assay | – | – | 0.5 µM | remaining signal | 86.9% |
| COc1cc(/C=C/C(=O)CC(=O)/C=C/c2ccc(O)c(OC)c2)ccc1O | enzyme activity | inhibitor | – | 1 µM | activity vs control | 129% |
| Cc1cc(NC(=O)c2cccc3cc(-c4cccc5[nH]nc(N)c45)ccc23)ccc1F | enzyme activity | inhibitor | – | 0.1 µM | activity vs control | 111% |
| CC(C)(C)c1nc2c(s1)c1nc(N)ncc1c1ccc(NS(=O)(=O)c3c(F)cccc3F)c(F)c12 | enzyme activity | inhibitor | radiometric | 1 µM | remaining activity | 98% |
| CNC(=O)c1cc(Oc2ccc(NC(=O)Nc3ccc(Cl)c(C(F)(F)F)c3)cc2)ccn1 | enzyme activity | inhibitor | – | 0.3 µM | inhibition | 61% |
| CC(C)(O)[C@H]1CC[C@H](Nc2ccc3ncc(-c4cccc(C(F)(F)F)c4)n3n2)CC1 | enzyme activity | inhibitor | – | 1 µM | remaining activity | 66.5% |
| Cc1ccc(Nc2nccc(N(C)c3ccc4c(C)n(C)nc4c3)n2)cc1S(N)(=O)=O | enzyme activity | inhibitor | – | 0.3 µM | inhibition | 3% |
| O=C(N[C@H]1CCCCC/C=C\C2C[C@@]2(C(=O)O)NC(=O)[C@@H]2C[C@@H](Oc3ccncc3)CN2C1=O)OC1CCCC1 (some centres unmarked) | binding | – | competition with immobilised ligand | 1 µM | remaining binding | 75% |
| C=CC(=O)Nc1cc(Nc2nccc(Nc3cc(Cl)c(F)cc3C(C)(C)O)n2)c(OC)cc1N1CC[C@@H](N(C)C)C1 | enzyme activity | inhibitor | – | 1 µM | inhibition | 67% |
| CC(=O)C1=C(C)N(c2cccc(C(F)(F)F)c2)C(=O)N[C@@H]1c1ccc(C#N)nc1 | cell-free assay | – | competition with immobilised ligand | 1 µM | remaining binding | 84.8% |
| CCCOc1ccc(OC)c(F)c1C(=O)c1ccc(C(=O)N[C@@H]2CNC[C@H]2NC(=O)c2ccc3[nH]ncc3c2)cc1 | enzyme activity | inhibitor | – | 10 µM | remaining activity | 67% |
| O=C(NCc1ncc(C(F)(F)F)cc1Cl)c1ccc2c(c1)C1(CCS(=O)(=O)CC1)[C@@H](C1CC1)N2S(=O)(=O)c1ccc(F)cc1 | cell-free assay | – | competition with immobilised ligand | 1 µM | remaining binding | 76% |
| FC(F)(F)Oc1cccc(-c2cnc3ccc(-c4ccncc4)nn23)c1 | enzyme activity | inhibitor | radiometric | 5 µM | activity vs control | 81% |
